Test results as given in ChEMBL document CHEMBL1157684, “2-Thienyl-4-furyl-6-aryl pyridine derivatives: synthesis, topoisomerase I and II inhibitory activity, cytotoxicity, and structure-activity relationship study” (Bioorg Med Chem, 2010).
Counter-ions that a name gives are not always drawn. The source made the active and inactive calls. The calls are words filed in the database; no cut-off is given here.

Key:
[1] = system: K562; experiment: Cytotoxicity against human K562 cells after 4 days by ELISA reader assay; type: functional, cell-based; conditions: K562, 96 h
Summary of the method: (§1)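 Cells grown per supplier, seeded at 2–4 × 10⁴ per well, left overnight in medium with 10% FBS at 37 °C under 5% CO₂, then exposed to compounds. WST (cell counting kit-8) reagent added for a further 4 h, absorbance read at 450 nm. IC50 from four-parameter logistic fit; mean ± S.D. of three experiments, each in triplicate.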

[2] = target: DNA topoisomerase 2-alpha (Homo sapiens) (UniProt P11388); experiment: Inhibition of human DNA topoisomerase 2alpha-mediated relaxation of supercoiled pBR322 DNA at 100 uM after 30 mins by agarose gel electrophoresis
Chain of DNA topoisomerase 2-alpha (Homo sapiens) (P11388 whole entry): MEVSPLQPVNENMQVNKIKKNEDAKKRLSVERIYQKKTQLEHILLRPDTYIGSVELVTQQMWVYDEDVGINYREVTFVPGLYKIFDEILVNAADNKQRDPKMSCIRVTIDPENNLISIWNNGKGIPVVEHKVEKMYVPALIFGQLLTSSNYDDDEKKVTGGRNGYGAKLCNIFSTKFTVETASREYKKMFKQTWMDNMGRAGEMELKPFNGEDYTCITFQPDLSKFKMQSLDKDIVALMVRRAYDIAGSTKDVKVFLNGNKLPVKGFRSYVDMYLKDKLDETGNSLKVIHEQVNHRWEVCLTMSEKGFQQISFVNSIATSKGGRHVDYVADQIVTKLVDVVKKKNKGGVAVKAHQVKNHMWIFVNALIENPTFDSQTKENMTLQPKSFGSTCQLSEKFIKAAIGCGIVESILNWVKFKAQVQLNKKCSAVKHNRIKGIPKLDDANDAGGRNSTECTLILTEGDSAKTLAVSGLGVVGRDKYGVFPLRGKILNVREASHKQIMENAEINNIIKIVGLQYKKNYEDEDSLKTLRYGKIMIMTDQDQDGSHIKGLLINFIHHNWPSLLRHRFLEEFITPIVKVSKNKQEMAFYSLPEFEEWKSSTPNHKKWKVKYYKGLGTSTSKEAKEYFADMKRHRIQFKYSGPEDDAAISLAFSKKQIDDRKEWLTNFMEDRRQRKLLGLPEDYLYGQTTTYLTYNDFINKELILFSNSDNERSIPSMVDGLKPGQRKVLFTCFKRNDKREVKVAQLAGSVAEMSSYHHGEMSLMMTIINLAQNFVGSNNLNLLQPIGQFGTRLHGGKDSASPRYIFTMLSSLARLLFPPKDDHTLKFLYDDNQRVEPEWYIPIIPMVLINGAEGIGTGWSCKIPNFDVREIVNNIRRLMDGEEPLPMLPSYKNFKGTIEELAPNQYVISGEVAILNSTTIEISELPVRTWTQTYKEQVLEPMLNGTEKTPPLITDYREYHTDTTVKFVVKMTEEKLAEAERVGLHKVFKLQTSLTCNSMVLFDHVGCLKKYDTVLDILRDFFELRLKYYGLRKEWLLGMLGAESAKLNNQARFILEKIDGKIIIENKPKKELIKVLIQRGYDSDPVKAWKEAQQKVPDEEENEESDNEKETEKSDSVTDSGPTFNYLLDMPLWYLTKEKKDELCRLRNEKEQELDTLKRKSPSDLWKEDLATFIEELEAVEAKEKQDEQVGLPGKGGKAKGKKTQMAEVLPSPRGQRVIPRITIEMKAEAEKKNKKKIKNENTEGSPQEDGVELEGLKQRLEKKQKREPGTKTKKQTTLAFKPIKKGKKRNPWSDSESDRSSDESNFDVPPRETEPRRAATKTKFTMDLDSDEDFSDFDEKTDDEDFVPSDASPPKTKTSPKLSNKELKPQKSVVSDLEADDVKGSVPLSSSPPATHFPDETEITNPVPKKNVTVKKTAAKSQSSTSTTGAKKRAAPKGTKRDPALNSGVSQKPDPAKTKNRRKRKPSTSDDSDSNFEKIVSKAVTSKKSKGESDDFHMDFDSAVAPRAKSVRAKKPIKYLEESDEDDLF
Summary of the method: (§2)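 Human topo IIα (1 unit) with 200 ng supercoiled pBR322, 30 min at 30 °C in 10 mM Tris–HCl pH 7.9, 50 mM NaCl, 50 mM KCl, 5 mM MgCl2, 1 mM EDTA, 1 mM ATP plus BSA. Products run on 1% agarose in TAE at 25 V for 4 h, ethidium-stained, supercoiled DNA quantified under UV.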

[3] = system: DU-145; experiment: Cytotoxicity against human DU145 cells after 4 days by ELISA reader assay; type: functional, cell-based; conditions: DU-145, 96 h; summary of the method: as §1
[4] = system: HCT-15; experiment: Cytotoxicity against human HCT15 cells after 4 days by ELISA reader assay; type: functional, cell-based; conditions: HCT-15, 96 h; summary of the method: as §1
[5] = system: MCF7; experiment: Cytotoxicity against human MCF7 cells after 4 days by ELISA reader assay; type: functional, cell-based; conditions: MCF7, 96 h; summary of the method: as §1
[6] = target: T1, DNA topoisomerase 1 (Homo sapiens) (UniProt P11387); experiment: Inhibition of human recombinant DNA topoisomerase 1-mediated relaxation of supercoiled pBR322 DNA at 100 uM after 30 mins by agarose gel electrophoresis
T1 sequence (whole entry): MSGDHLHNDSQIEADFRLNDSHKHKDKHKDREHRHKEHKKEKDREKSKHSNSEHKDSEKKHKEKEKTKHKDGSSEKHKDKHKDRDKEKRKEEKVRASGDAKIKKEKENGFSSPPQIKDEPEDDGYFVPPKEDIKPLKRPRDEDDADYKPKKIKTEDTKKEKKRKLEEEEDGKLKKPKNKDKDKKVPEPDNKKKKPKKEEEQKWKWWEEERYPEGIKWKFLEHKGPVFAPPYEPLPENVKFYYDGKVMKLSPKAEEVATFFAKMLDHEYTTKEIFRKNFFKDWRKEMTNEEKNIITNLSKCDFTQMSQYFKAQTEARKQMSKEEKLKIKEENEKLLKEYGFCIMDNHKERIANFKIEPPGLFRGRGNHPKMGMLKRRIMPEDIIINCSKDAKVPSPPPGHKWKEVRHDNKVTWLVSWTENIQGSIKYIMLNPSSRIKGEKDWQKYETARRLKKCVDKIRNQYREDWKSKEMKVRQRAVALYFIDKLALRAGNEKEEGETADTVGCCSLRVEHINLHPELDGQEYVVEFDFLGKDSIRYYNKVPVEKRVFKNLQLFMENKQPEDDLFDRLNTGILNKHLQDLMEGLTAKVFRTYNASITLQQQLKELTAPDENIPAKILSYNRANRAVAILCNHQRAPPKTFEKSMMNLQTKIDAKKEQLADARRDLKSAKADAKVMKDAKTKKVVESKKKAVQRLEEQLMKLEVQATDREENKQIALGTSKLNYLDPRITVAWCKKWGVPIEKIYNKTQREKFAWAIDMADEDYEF
Summary of the method: (§3)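 Recombinant human topo I (0.4 units) with 100 ng supercoiled pBR322, 30 min at 37 °C in 10 mM Tris–HCl pH 7.9, 150 mM NaCl, 0.1% BSA, 1 mM spermidine, 5% glycerol. Compounds from 20 mM DMSO stock. Products run on 1% agarose in TAE, 15 V for 7 h, ethidium-stained, bands quantified under UV.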

[7] = system: HeLa; experiment: Cytotoxicity against human HeLa cells after 4 days by ELISA reader assay; type: functional, cell-based; conditions: 96 h; summary of the method: as §1
[8] = target: T1, DNA topoisomerase 1 (Homo sapiens); experiment: Inhibition of human recombinant DNA topoisomerase 1-mediated relaxation of supercoiled pBR322 DNA at 20 uM after 30 mins by agarose gel electrophoresis; summary of the method: as §3
[9] = target: DNA topoisomerase 2-alpha (Homo sapiens) (UniProt P11388); experiment: Inhibition of human DNA topoisomerase 2alpha-mediated relaxation of supercoiled pBR322 DNA at 20 uM after 30 mins by agarose gel electrophoresis; summary of the method: as §2

SMILES	inhibition [2]	inhibition [6]	inhibition [8]	inhibition [9]	IC50 [1]	IC50 [3]	IC50 [4]	IC50 [5]	IC50 [7]
COc1cccc2c1C(=O)c1c(O)c3c(c(O)c1C2=O)C[C@@](O)(C(=O)CO)C[C@@H]3O[C@H]1C[C@H](N)[C@H](O)[C@H](C)O1 [DOXORUBICIN HYDROCHLORIDE]					2.5 µM	1.5 µM	2.12 µM		
Cc1ccc(-c2cc(-c3ccc(Cl)o3)cc(-c3ccc(Cl)s3)n2)cc1	58.6%	14.2%	inactive	41.1%	21.4 µM	> 50 µM	> 50 µM	3.04 µM	> 50 µM
Cc1cccc(-c2cc(-c3ccoc3)cc(-c3ccc(Cl)s3)n2)c1	50.2%	2.6%	inactive	37.6%	13.7 µM	20.3 µM	0.88 µM	3.99 µM	23.6 µM
Clc1cccc(-c2cc(-c3ccc(Cl)o3)cc(-c3ccc(Cl)s3)n2)c1	53.8%	13.3%	inactive	40.7%	19.6 µM	21.6 µM	> 50 µM	15.1 µM	25.2 µM
COc1cc([C@@H]2c3cc4c(cc3[C@@H](O[C@@H]3O[C@@H]5CO[C@@H](C)O[C@H]5[C@H](O)[C@H]3O)[C@H]3COC(=O)[C@H]23)OCO4)cc(OC)c1O [ETOPOSIDE]				28.9%	2.41 µM	1.3 µM	1.09 µM	1.89 µM	1.29 µM
Clc1ccc(-c2cc(-c3ccoc3)cc(-c3cccnc3)n2)s1	60.8%	2%	inactive	40.9%	18.7 µM	18.5 µM	0.72 µM	3.48 µM	20 µM
Cc1ccccc1-c1cc(-c2ccoc2)cc(-c2ccc(Cl)s2)n1	60.7%	4.6%	inactive	49.2%	12.3 µM	18.5 µM	0.99 µM	1.43 µM	19 µM
Clc1cccc(-c2cc(-c3ccoc3)cc(-c3ccc(Cl)s3)n2)c1	54%	2.1%	inactive	50.6%	22.1 µM	23 µM	0.95 µM	2.92 µM	23.7 µM
CC[C@@]1(O)C(=O)OCc2c1cc1n(c2=O)Cc2cc3ccccc3nc2-1 [CAMPTOTHECIN]						0.66 µM	0.76 µM	0.06 µM	
Cc1ccc(-c2cc(-c3ccoc3)cc(-c3ccc(Cl)s3)n2)cc1	50.3%	0%	inactive	53.6%	17.9 µM	25.3 µM	1.17 µM	5.34 µM	28.7 µM
Cc1ccsc1-c1cc(-c2ccoc2)cc(-c2ccco2)n1	59.9%	5.4%	inactive	36.4%	23.3 µM	30.4 µM	0.64 µM	18.2 µM	30.5 µM

More lines, main results first:

inhibition [2]	inhibition [6]	inhibition [8]	inhibition [9]	SMILES	IC50 [1]	IC50 [3]	IC50 [4]	IC50 [5]	IC50 [7]
57.2%	21.4%	inactive	25.5%	Cc1ccsc1-c1cc(-c2ccc(Cl)o2)cc(-c2cccnc2)n1	12.3 µM	30.8 µM	> 50 µM	5.81 µM	> 50 µM
49.5%	0%	inactive	37.6%	Clc1ccc(-c2cc(-c3ccoc3)cc(-c3ccccc3Cl)n2)s1	15.8 µM	16.4 µM	1.1 µM	7.36 µM	19 µM
59.8%	2.2%	inactive	42.7%	Clc1ccc(-c2cc(-c3ccc(Cl)o3)cc(-c3ccc(Cl)s3)n2)cc1	19.3 µM	23 µM	25.3 µM	12.6 µM	25.1 µM
61.1%	7.8%	inactive	30.7%	Cc1ccsc1-c1cc(-c2ccc(Cl)o2)cc(-c2ccco2)n1	10.6 µM	27.3 µM	26.3 µM	5.57 µM	22.2 µM
33.8%	85.9%	10.6%	8.1%	Cc1ccsc1-c1cc(-c2ccoc2)cc(-c2ccc(Cl)cc2)n1	19.6 µM	20.1 µM	2.99 µM	20.3 µM	17.4 µM
60.5%	13.2%	inactive	54%	Cc1ccc(-c2cc(-c3ccoc3)cc(-c3ccc(Cl)s3)n2)o1	12.7 µM	33.4 µM	0.79 µM	1.9 µM	26.5 µM
51.5%	5.9%	inactive	35.7%	Cc1ccsc1-c1cc(-c2ccc(Cl)o2)cc(-c2cccc(Cl)c2)n1	13.4 µM	20.5 µM	26.4 µM	18.8 µM	24.8 µM
49.1%	9.6%	inactive	48.6%	Clc1ccc(-c2cc(-c3ccoc3)cc(-c3ccco3)n2)s1	16.2 µM	17.2 µM	1.28 µM	4.74 µM	22.7 µM
53.8%	23.1%	inactive	39.9%	Clc1ccc(-c2cc(-c3ccco3)nc(-c3ccc(Cl)s3)c2)o1	22.5 µM	27.7 µM	> 50 µM	16.9 µM	> 50 µM
53.3%	53.1%	42.9%	48.4%	Clc1ccc(-c2cc(-c3ccco3)cc(-c3ccc(Cl)s3)n2)cc1	10.5 µM	14.8 µM	1.08 µM	1.52 µM	17 µM
56.3%	1%	inactive	17.8%	Cc1ccsc1-c1cc(-c2ccco2)cc(-c2ccc(Cl)cc2)n1	20.7 µM	26.7 µM	0.71 µM	0.89 µM	24.5 µM
59.8%	5.1%	inactive	40.4%	Cc1ccsc1-c1cc(-c2ccc(Cl)o2)cc(-c2ccc(Cl)cc2)n1	15.6 µM	21.9 µM	30.3 µM	15.3 µM	29.3 µM
33.2%	2%	inactive	3.5%	Cc1ccsc1-c1cc(-c2ccco2)cc(-c2ccccc2Cl)n1	25.4 µM	29.9 µM	0.54 µM	14.2 µM	24 µM
